ChEMBL document CHEMBL5244226, “Cyathane Diterpenes from Cultures of the Bird's Nest Fungus Cyathus hookeri and Their Neurotrophic and Anti-neuroinflammatory Activities” (J Nat Prod, 2019)
Activity calls are given as the source filed them. The rule behind the calls is not given here.

Experiments:
BV-2 = assay: Antineuroinflammatory activity in mouse BV-2 cells assessed as inhibition of LPS-induced NO production measured after 24 hrs by Griess reagent based assay; assay type: functional, cell-based; conditions: BV-2, 24 h
How it was run: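 BV-2 murine microglia in DMEM with 10% heat-inactivated FBS, seeded 2 × 10^4/well and grown 24 h at 37 °C. Then co-treated 24 h with LPS (E. coli 0111:B4, 1 μg/mL) plus test agent in DMSO. Controls were DMSO+LPS and quercetin. Supernatant nitrite by Griess reaction, A540, against a sodium nitrite standard curve. IC50 is the concentration halving NO output.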

PC-12 [1] = assay: Neurotrophic activity in rat PC-12 cells assessed as induction of NGF-mediated neurite outgrowth at 10 uM measured after 48 hrs by microscopic analysis; assay type: functional, cell-based
How it was run: (§1)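 PC-12 cells (rat) grown in DMEM with 10% heat-inactivated horse serum and 5% FBS at 37 °C, 5% CO2. Plated 1 × 10^4/well on poly-L-lysine for 24 h, then 14 h in low-serum medium (2% HS, 1% FBS). Treated 48 h with compound (DMSO) plus NGF 20 ng/mL; NGF alone as positive control. Triplicate wells, 10 random phase-contrast fields per well, ≥100 cells per field. Neurite-bearing cells counted as percentage of total.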

PC-12 [2] = assay: Cytotoxicity against rat PC-12 cells at 10 uM; assay type: toxicity, cell-based; conditions: pc-12, 10 µM
PC-12 [3] = assay: Neurotrophic activity in rat PC-12 cells assessed as induction of NGF-mediated neurite outgrowth by measuring neurite bearing cells at 5 uM measured after 48 hrs by microscopic analysis (reference value: 15.7 +/- 0.1%); assay type: functional; how it was run: as §1
PC-12 [4] = assay: Neurotrophic activity in rat PC-12 cells assessed as induction of NGF-mediated neurite outgrowth by measuring neurite bearing cells at 10 uM measured after 48 hrs by microscopic analysis (reference value: 15.7 +/- 0.1%); assay type: functional; how it was run: as §1

Structure (SMILES) | IC50 (BV-2) [µM] | Activity (PC-12 [1]) | Activity (PC-12 [2]) | Activity (PC-12 [3]) [%] | Activity (PC-12 [4]) [%]
COC(OC)C1=C[C@H](O)[C@]2(C)CC[C@@]3(C)CCC(C(C)C)=C3[C@H]2C[C@H]1OC | 36.8 | Active | – | – | –
CC(C)C1=C2[C@H]3C[C@H]4O[C@](O)(C=C4C(=O)O)[C@]3(C)CC[C@@]2(C)CC1 | > 50 | Active | – | – | –
CC(C)[C@]12CC[C@]3(C)CC[C@@]4(C)C(=O)C=C(CO)[C@H](O)C[C@@H]4[C@@]31O2 | > 50 | Active | – | – | –
CC1=CC(=O)[C@]2(C)CC[C@@]3(C)CCC(C(C)C)=C3[C@H]2CC1 | 27.8 | Active | – | – | –
CC(C)C1=C2[C@H]3C[C@H]4O[C@](O)([C@H](O)[C@H]4CO)[C@]3(C)CC[C@@]2(C)CC1 | > 50 | Active | – | – | –
CC1=C[C@H](O)[C@]2(C)CC[C@@]3(C)CCC(C(C)C)=C3[C@H]2CC1 | 32.8 | Active | – | – | –
CC(C)C1=C2[C@H]3C[C@H]4O[C@](O)([C@H](O)[C@@H]4CO)[C@]3(C)CC[C@@]2(C)CC1 | > 50 | Active | – | – | –

The remaining compounds from weak to strong by IC50 (BV-2), led by results:

IC50 (BV-2) [µM] | Structure (SMILES) | Activity (PC-12 [1]) | Activity (PC-12 [2]) | Activity (PC-12 [3]) [%] | Activity (PC-12 [4]) [%]
27.3 | CC(C)C1=C2[C@H]3C[C@H]4O[C@](O)(C=C4COC(=O)C(C)O)[C@]3(C)CC[C@@]2(C)CC1 (some centres not stated) | Active | – | 28.1 | 32
22.1 | CC(C)C1=C2[C@H]3C[C@@H](O)C(CO)=C[C@H](O)[C@]3(C)CC[C@@]2(C)CC1 | Active | – | – | –
19.7 | CO[C@H]1C(=O)[C@]2(C)CC[C@@]3(C)CCC(C(C)C)=C3[C@H]2CC=C1C=O | Active | – | – | –
15.5 | CC(C)C1=C2[C@H]3C[C@H]4O[C@](O)([C@H](O)[C@@H]4C4O[C@@H](C)[C@@H](C)O4)[C@]3(C)CC[C@@]2(C)CC1 (some centres not stated) | Active | – | – | –
12 | CC(C)C1=C2[C@H]3C[C@H]4O[C@](O)(C=C4C4O[C@@H](C)[C@@H](C)O4)[C@]3(C)CC[C@@]2(C)CC1 (some centres not stated) | Active | – | – | –
10.9 | CC(C)C1=C2[C@H]3CC=C(C=O)CC(=O)[C@]3(C)CC[C@@]2(C)CC1 | Active | – | – | –
9.1 | CO[C@@H]1C(C=O)=CC[C@@H]2C3=C(C(C)C)CC[C@]3(C)CC[C@@]2(C)[C@H]1O | – | Toxic | – | –
6.9 | CO[C@H]1C[C@@H]2C3=C(C(C)C)CC[C@]3(C)CC[C@@]2(C)[C@@H](O)C=C1C=O | – | Toxic | – | –
